# APJ ag: APJ receptor agonism; P35414; CHO-K1 APJ PathHunter beta-arrestin, luminescence; 0% DMSO wells, 100% apelin; activation, % at 20 µM; hit rate 0.11% among 330,000;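 active = activation more than six SD over the plate average, tested at 20 µM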;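 also: 0% = DMSO alone and 100% = apelin-13 at 10 nM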
#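 Test system: CHO-K1 APJ beta-arrestin complementation cell line. Amount: cell density 1000 per well. Controls: DMSO negative, 10 nM Apelin-13 positive. Signal: luminescent beta-gal fragment complementation, chemiluminescent substrate. Read-out basis: agonist-driven arrestin binding to APJ. Timing: compound stimulation 90 min at 25 °C, detection 60 min.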
# CXCR6 block: CXCR6 (human) receptor inhibition; inhibition, % at 20 µM; CHO-K1 PathHunter CXCR6 beta-arrestin, luminescence; hit rate 0.36% among 360,000; in the data active = inhibition above about 34%, passing the limit was not always enough;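 also: antagonist mode with CXCL16 agonist at 10 nM final; 0% = 10 nM CXCL16 with DMSO and 100% = unstimulated wells without agonist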
# PKA-R2B activ: activators of human PKA-R2B complex; PKA-R2B holoenzyme dissociation, Cy5-IP20 fluorescence polarization; R2B truncated from residue 108, S112A mutant; 0% DMSO only, 100% 113 µM cGMP; P22694+P31323; activation, % at 11.4 µM; hit rate 0.079% among 340,000;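 active = activation above a cutoff set at the mean over all compounds plus 3 SD, cut at about 18% in these data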;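 also: higher means more holoenzyme dissociation and a rise in polarization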
# Target sequence (P31323 whole entry, looked up, other chains not shown, the tested form may be a part): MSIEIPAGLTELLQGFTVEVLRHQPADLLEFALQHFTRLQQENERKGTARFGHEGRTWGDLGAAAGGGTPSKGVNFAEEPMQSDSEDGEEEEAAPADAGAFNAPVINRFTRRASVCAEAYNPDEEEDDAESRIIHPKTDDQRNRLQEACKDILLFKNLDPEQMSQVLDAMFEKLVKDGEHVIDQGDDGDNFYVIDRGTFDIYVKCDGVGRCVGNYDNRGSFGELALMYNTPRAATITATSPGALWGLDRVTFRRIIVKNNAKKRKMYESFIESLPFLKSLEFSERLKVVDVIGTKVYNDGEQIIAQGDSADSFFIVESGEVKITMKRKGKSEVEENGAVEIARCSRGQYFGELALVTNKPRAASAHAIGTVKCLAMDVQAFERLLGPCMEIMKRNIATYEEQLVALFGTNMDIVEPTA
# APJ antagonist: blocks the human apelin receptor APJ; hit rate 0.32% among 330,000; P35414; inhibition, % at 20 µM; CHO-K1 APJ beta-arrestin complementation, luminescence;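 active = inhibition above about 40% at 20 µM, limit read from the data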;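 also: cells challenged with 10 nM apelin-13 agonist together with compound; plate controls were apelin-13 plus DMSO wells for no effect and DMSO wells lacking apelin-13 for full effect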
# CCR6 antag: blocks CCL20-driven beta-arrestin recruitment at human CCR6 | P51684 | CHO-K1 CCR6 PathHunter beta-arrestin, luminescence, CCL20-stimulated | inhibition, % at 20 µM | hit rate 0.49% among 340,000 | AID 493098;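 active = compounds whose inhibition of the agonist-driven luminescence signal at 20 µM reaches about 50%, limit read from the data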;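 also: cells stimulated with CCL20 at 14 nM final; plate controls were DMSO with CCL20 for no effect and DMSO without agonist for full effect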
# PKA-R1A act: activators of PKA-R1A complex; AID 504707; hit rate 0.083% among 340,000; PKA-R1A dissociation, Cy5-IP20 fluorescence polarization; scaled: DMSO 0%, 113 µM cGMP 100%; activation, % at 11.4 µM; P00514+P68181;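 active = percent activation above the mean of all tested compounds plus 3 SD, cut at about 19% in these data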;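 also: higher means more PKAc released from R1A so a rise in polarization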
# R1A FP artifact: fluorescence polarization artifact in PKA-R1A activator counter-screen. hit rate 7% among 280. activation, % at 11.4 µM. AID 504799. Cy5-IP20 peptide alone, fluorescence polarization artifact counterscreen. shares compounds with PKA-R1A act;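 active = mean activation over triplicate runs exceeds the adjusted cutoff derived for the parent primary screen, cut at about 19% in these data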;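 also: no PKA protein present so any polarization rise reflects compound interference; 0% = tracer peptide mix alone and 100% = mix with added PKA catalytic subunit; higher means stronger polarization artifact and likely false positive in parent screen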
# PKA-R1A confirm: confirmation of PKA-R1A complex activators. shares compounds with PKA-R1A act. Cy5-IP20 fluorescence polarization, PKA-R1A holoenzyme dissociation. activation, % at 11.4 µM. hit rate 9% among 280. AID 504800;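 active = mean activation over replicate wells exceeds the adjusted hit threshold taken from the earlier primary screen, cut at about 20% in these data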;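 also: 0% = holoenzyme mix with DMSO only and 100% = cGMP-activated control wells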
# Numbers without * were called inactive; . = no result given. Compounds with a hit are over-represented: about 0.88% of the library has one in this group of screens.
SMILES,APJ ag,CXCR6 block,PKA-R2B activ,APJ antagonist,CCR6 antag,PKA-R1A act,R1A FP artifact,PKA-R1A confirm
O=C(/C=C/c1ccco1)NCC1COc2ccccc2O1 (stereo not given),-2.5,-13.0,8.1,7.5,-0.1,18.8*,-5.1,-4.1
CCOc1ccc(N=Cc2ccc([N+](=O)[O-])cc2)c(O)c1,.,11.9,-8.9,.,.,21.5*,1.0,4.9
CN1CCC(OC(=O)COc2ccc(F)cc2)CC1,-1.1,-1.5,4.5,-10.0,1.5,6.5,.,.
COc1ccccc1N1CCN(C(=O)c2cc(S(=O)(=O)N3CCOCC3)ccc2C)CC1,0.5,0.7,-0.5,-31.6,-1.6,18.7*,-1.6,0.1
Nc1nc(SCC(=O)Nc2ccc3c(c2)CCC3)n[nH]1,-0.2,13.7,-4.5,-9.8,4.2,18.6*,6.1,1.1
Cc1ccc(C)c(OCC(O)CN2CCc3ccccc3C2)c1C (stereo not given),-1.7,-14.7,-5.7,-4.9,5.9,-1.9,.,.
COC(=O)[C@]12CCCCC=C1N(Cc1ccco1)C(=O)[C@H](CC(=O)NCC13CC4CC(CC(C4)C1)C3)C2,.,14.3,.,.,.,.,.,.
Cc1ccc(CNC(=O)CN(c2ccc(Cl)cc2)S(C)(=O)=O)cc1,-3.5,8.3,-13.0,18.7,0.8,21.0*,3.1,-0.2
COc1ccc(NC(=O)Cn2nnc(-c3ccccc3NC(=O)c3ccco3)n2)cc1,-4.0,2.4,7.5,4.2,-9.3,19.9*,2.2,6.4
O=C(CSc1nnc(-c2ccncc2)o1)Nc1ccccc1C(F)(F)F,3.7,-11.1,4.1,-3.1,10.3,-4.1,.,.
COC(=O)[C@]12CCCCC=C1N(Cc1cccc3ccccc13)C(=O)[C@H](CC(=O)N1CCN(C(=O)C3CC3)CC1)C2,.,2.8,.,.,.,.,.,.
Cc1cccc(C)c1NC(=O)Cn1cc(C=O)c2ccccc21,1.2,-2.3,1.0,3.9,4.3,-1.6,.,.
Cc1cc(C)cc(NC(=O)C(=O)NCC2CCCO2)c1 (stereo not given),-3.0,-0.6,-0.8,14.1,-3.1,-0.9,.,.
[O-][n+]1ccccc1SCc1ccccc1,-4.7,4.3,3.2,17.8,3.2,18.8*,2.2,3.1
CS(=O)(=O)Nc1cccc(-c2cnc3ccccc3n2)c1,-3.1,1.1,3.8,8.2,13.3,-13.3,.,.
COc1ccc(-c2csc(N3C(=O)C4C5c6ccccc6C(c6ccccc65)[C@@H]4C3=O)n2)cc1 (stereo not given in full),1.3,0.7,-10.1,4.8,-4.7,-6.4,.,.
CCCSc1nc(O)c(C(c2ccc(OC)c(O)c2)c2c(O)nc(SCCC)n(C)c2=O)c(=O)n1C,17.4,0.6,-10.1,7.4,-6.9,-6.1,.,.
CCS(=O)(=O)N1Cc2cc(C(=O)N(C)C)nc(-c3cccc(-c4ccc(F)cc4)c3)c2[C@H]1CCO,.,-13.4,.,.,.,.,.,.
CSc1nc(C)cc(/C=C\c2ccccc2)c1C#N,-2.1,0.6,1.1,3.3,12.1,20.2*,1.4,0.6
COc1ccc(/C=C2\SC(=O)N(CC(=O)Nc3ccc(O)cc3)C2=O)cc1OC,-2.2,5.8,17.2,-9.1,3.7,22.8*,18.3,22.8*
O=C(O)CN1C(=O)/C(=C\c2cc(Br)ccc2OCc2ccc([N+](=O)[O-])cc2)SC1=S,-3.4,2.3,0.9,9.7,9.4,24.6*,0.5,1.0
O=C(N/N=C\c1ccc(Cl)s1)c1cccs1,-1.7,10.5,-8.8,-7.3,2.9,20.4*,-3.1,2.5
CC1(c2ccccc2Cl)NC(=O)N(CC(=O)Nc2ccc(N3CCCCC3)cc2)C1=O (stereo not given),-2.0,-1.2,0.6,7.8,7.9,-3.3,.,.
CCC1=NN(C(=O)Cc2ccc(OC)cc2)C(O)(C(F)(F)F)C1 (stereo not given),4.3,2.0,7.9,5.3,-3.5,18.8*,2.9,-1.0
CN(CCOc1ccc(Cl)cc1)C(=O)c1ccccc1SCC(=O)N1CCCC1,-0.4,-7.3,7.8,13.1,3.9,20.6*,7.8,1.9
SMILES,APJ ag,CXCR6 block,PKA-R2B activ,APJ antagonist,CCR6 antag,PKA-R1A act,R1A FP artifact,PKA-R1A confirm
CC(OC(=O)c1ccccc1O)C(=O)Nc1ccc(Cl)cn1 (stereo not given),-4.4,1.9,-7.3,5.4,-5.5,18.9*,-0.3,-1.8
COC(=O)CNC(=O)COc1ccccc1,-1.8,-4.2,3.8,7.5,-40.6,20.4*,-2.7,-1.3
O=C(COc1ccccc1Cl)NCCc1ccc2c(c1)OCCO2,-4.8,8.9,-9.6,8.4,-5.5,20.6*,-3.4,4.2
O=C(C[N+]1(CC#Cc2ccccc2)CCCCC1)c1ccccc1,-1.7,2.5,-4.4,11.3,10.4,-8.2,.,.
CC(=O)c1ccc(OCc2nnn(CC(=O)NS(=O)(=O)c3ccc(C)cc3)c2-c2ccccc2)cc1,.,1.2,.,.,.,.,.,.
COc1cccc(C(=O)Nc2nnc(SCC(=O)Nc3ccc(NC(C)=O)cc3)s2)c1,1.7,-1.7,4.5,4.6,3.0,20.1*,1.1,-2.6
COc1cc(OC)cc(C(=O)Nc2cccc3cccnc23)c1,0.5,2.6,-15.2,-20.6,7.7,-6.5,.,.
O=C(NCc1nc2ccccc2[nH]1)C1=C[C@H](c2ccc(C(F)(F)F)cc2)C[C@H](OCc2ccc(CO)cc2)O1,-0.4,9.7,13.7,3.4,20.4,20.5*,29.0*,18.0
COc1cccc(C2C(C(N)=O)=C(C)Nc3nc(-c4ccccc4Cl)nn32)c1 (stereo not given),0.3,0.5,-9.3,3.9,4.8,18.7*,1.1,-2.9
Cc1cc(C)c(S(=O)(=O)Cc2ccccc2)c(=O)[nH]1,-3.6,-1.5,-3.9,-2.5,5.7,21.5*,5.6,5.1
CCOc1ccc(-c2nnc3n2N=C(c2ccc(OC)cc2)CS3)cc1,-2.5,6.9,-5.4,-1.3,8.0,20.3*,-1.0,0.8
COc1ccc(Cn2c(S(=O)(=O)CC(N)=O)nc3ccccc32)cc1[N+](=O)[O-],0.0,.,.,36.4,.,.,.,.
CC1=CC(=O)C(C(C)C)=C/C1=N\OC(=O)c1cccc2nc(C)oc12,2.4,4.1,-0.9,-0.5,15.5,19.1*,2.4,2.0
Cc1cccc(NS(=O)(=O)c2c(C(=O)N3CCCC3)c(C)n(C)c2C)c1,-4.2,-1.5,-3.1,16.6,16.1,20.9*,4.1,2.5
Cc1sc(NC(=O)C2CCCCC2C(=O)O)c(C(N)=O)c1-c1ccccc1 (stereo not given),-2.8,-1.5,5.0,-0.4,24.4,18.6*,3.4,0.7

# Screening data from PubChem.
